This is an account of results in ChEMBL document CHEMBL3804764, “Synthesis and biological characterization of 3-(imidazol-1-ylmethyl)piperidine sulfonamides as aromatase inhibitors” (Bioorg Med Chem Lett, 2016).

The IC50 is the midpoint of a concentration-inhibition curve.

The assay concerns the target T1, Aromatase (Homo sapiens, UniProt P11511).
T1 sequence (P11511 whole entry): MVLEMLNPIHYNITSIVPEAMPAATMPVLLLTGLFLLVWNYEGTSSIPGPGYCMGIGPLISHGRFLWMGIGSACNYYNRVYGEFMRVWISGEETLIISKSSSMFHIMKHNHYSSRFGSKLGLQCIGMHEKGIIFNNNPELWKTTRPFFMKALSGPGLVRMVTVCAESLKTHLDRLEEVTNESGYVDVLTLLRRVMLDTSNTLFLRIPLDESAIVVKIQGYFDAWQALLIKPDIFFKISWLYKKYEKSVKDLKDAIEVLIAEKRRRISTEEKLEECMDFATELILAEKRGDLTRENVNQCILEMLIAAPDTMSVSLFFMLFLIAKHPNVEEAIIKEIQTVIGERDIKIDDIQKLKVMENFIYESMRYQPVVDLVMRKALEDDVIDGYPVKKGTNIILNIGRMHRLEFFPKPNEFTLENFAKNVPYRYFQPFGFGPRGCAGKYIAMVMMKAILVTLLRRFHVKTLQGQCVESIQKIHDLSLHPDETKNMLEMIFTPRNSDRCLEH
As to the kind of experiment: Inhibition of recombinant human aromatase using 7-methoxy-4-trifluoromethyl coumarin as substrate measured at […] conditions by fluorescence analysis. The method, boiled down: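 Semiautomated high-throughput fluorometric screen with recombinant human aromatase and 7-methoxy-4-trifluoromethyl coumarin (MFC) substrate. Inhibition read as reduced fluorescence from MFC conversion. Blank values subtracted from sample wells to give net signal. Activity normalized to no-inhibitor wells. Duplicate assays. Racemic compounds tested.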
In the case of `O=[N+]([O-])c1cccc(Cl)c1Oc1cccc(S(=O)(=O)N2CCCC(Cn3ccnc3)C2)c1` (configuration not stated), the concentration for half-maximal inhibition (IC50) stood at 9 nM.

In the case of `N#Cc1ccc(S(=O)(=O)N2CCCC(Cn3ccnc3)C2)c(Cl)c1` (configuration not stated), the IC50 was 79 nM.

On to `COc1ccc(S(=O)(=O)N2CCCC(Cn3ccnc3)C2)c(C)c1C` (configuration not stated), for which the IC50 worked out at 59 nM.

For the molecule `COc1ccc(S(=O)(=O)N2CCCC(Cn3ccnc3)C2)cc1Br` (configuration not stated), the IC50 was found to be 6 nM.

For `COc1ccc(S(=O)(=O)N2CCCC(Cn3ccnc3)C2)cc1C(C)(C)C` (configuration not stated), the IC50 was 9 nM.

Take `Cc1cc(S(=O)(=O)N2CCCC(Cn3ccnc3)C2)ccc1F` (configuration not stated): the IC50 came to 24 nM.

In the case of `COc1cc([N+](=O)[O-])ccc1S(=O)(=O)N1CCCC(Cn2ccnc2)C1` (configuration not stated), the IC50 turned out to be 129 nM.

As to `O=S(=O)(c1ccc(F)c(Cl)c1)N1CCCC(Cn2ccnc2)C1` (configuration not stated), the IC50 came to 14 nM.

With `O=S(=O)(c1ccc2nsnc2c1)N1CCCC(Cn2ccnc2)C1` (configuration not stated), the IC50 amounted to 7 nM.

Take `O=S(=O)(c1ccc2c(c1)OCCO2)N1CCCC(Cn2ccnc2)C1` (configuration not stated): the concentration for half-maximal inhibition (IC50) came out at 13 nM.

On to `O=[N+]([O-])c1ccc(S(=O)(=O)N2CCCC(Cn3ccnc3)C2)cc1C(F)(F)F` (configuration not stated), for which the IC50 amounted to 16 nM.

On to `COc1ccc(S(=O)(=O)N2CCCC(Cn3ccnc3)C2)cc1OC` (configuration not stated), for which the IC50 worked out at 42 nM.

In the case of `O=S(=O)(c1ccc(F)c(F)c1)N1CCCC(Cn2ccnc2)C1` (configuration not stated), the IC50 was 43 nM.

`CS(=O)(=O)c1ccc(S(=O)(=O)N2CCCC(Cn3ccnc3)C2)cc1` (configuration not stated): the IC50 is 48 nM.

`COc1ccc(S(=O)(=O)N2CCCC(Cn3ccnc3)C2)cc1F` (configuration not stated): the IC50 amounted to 14 nM.

`O=S(=O)(c1ccc(F)cc1)N1CCCC(Cn2ccnc2)C1` (configuration not stated): the IC50 turned out to be 51 nM.

For the molecule `Cc1cc(F)ccc1S(=O)(=O)N1CCCC(Cn2ccnc2)C1` (configuration not stated), the IC50 was 48 nM.

Consider `O=S(=O)(c1ccc(F)c(F)c1F)N1CCCC(Cn2ccnc2)C1` (configuration not stated), for which the IC50 stood at 46 nM.

For `O=S(=O)(c1cccc2nsnc12)N1CCCC(Cn2ccnc2)C1` (configuration not stated), the IC50 was determined as 54 nM.

As for `O=S(=O)(c1ccc(OC2CCCC2)c(F)c1)N1CCCC(Cn2ccnc2)C1` (configuration not stated), the IC50 was found to be 22 nM.

Take `COc1ccc(S(=O)(=O)N2CCCC(Cn3ccnc3)C2)c(OC)c1` (configuration not stated): the IC50 amounted to 131 nM.

As to `COC(=O)c1ccccc1S(=O)(=O)N1CCCC(Cn2ccnc2)C1` (configuration not stated), the concentration for half-maximal inhibition (IC50) worked out at 53 nM.

Turning to `N#Cc1ccc(S(=O)(=O)N2CCCC(Cn3ccnc3)C2)cc1` (configuration not stated), the IC50 came out at 36 nM.

For `O=S(=O)(c1ccc(OC2CCCC2)cc1)N1CCCC(Cn2ccnc2)C1` (configuration not stated), the 50% inhibitory concentration (IC50) came to 14 nM.

Turning to `COc1c(C)cc(S(=O)(=O)N2CCCC(Cn3ccnc3)C2)cc1C` (configuration not stated), the IC50 turned out to be 21 nM.

On to `COc1c(C)cc(S(=O)(=O)N2CCCC(Cn3ccnc3)C2)c(C)c1C` (configuration not stated), for which the IC50 came to 45 nM.

As to `O=C(O)c1cc(S(=O)(=O)N2CCCC(Cn3ccnc3)C2)ccc1O` (configuration not stated), the IC50 was 339 nM.
